Molecular target: human transferrin (Tf) (Homo sapiens, UniProt P02787)
Experiment: isothermal titration calorimetry
Type: binding
Summary of the method: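 Human transferrin in the sample cell, stated as 25 μM in one place and 20 μM in another; dialyzed and degassed before loading. Test compound at 200 μM in the syringe, added by automated titration after an initial dummy injection. Binding isotherm fitted to a two-site model to obtain the thermodynamic parameters.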

human transferrin (Tf), sequence (P02787 20-698): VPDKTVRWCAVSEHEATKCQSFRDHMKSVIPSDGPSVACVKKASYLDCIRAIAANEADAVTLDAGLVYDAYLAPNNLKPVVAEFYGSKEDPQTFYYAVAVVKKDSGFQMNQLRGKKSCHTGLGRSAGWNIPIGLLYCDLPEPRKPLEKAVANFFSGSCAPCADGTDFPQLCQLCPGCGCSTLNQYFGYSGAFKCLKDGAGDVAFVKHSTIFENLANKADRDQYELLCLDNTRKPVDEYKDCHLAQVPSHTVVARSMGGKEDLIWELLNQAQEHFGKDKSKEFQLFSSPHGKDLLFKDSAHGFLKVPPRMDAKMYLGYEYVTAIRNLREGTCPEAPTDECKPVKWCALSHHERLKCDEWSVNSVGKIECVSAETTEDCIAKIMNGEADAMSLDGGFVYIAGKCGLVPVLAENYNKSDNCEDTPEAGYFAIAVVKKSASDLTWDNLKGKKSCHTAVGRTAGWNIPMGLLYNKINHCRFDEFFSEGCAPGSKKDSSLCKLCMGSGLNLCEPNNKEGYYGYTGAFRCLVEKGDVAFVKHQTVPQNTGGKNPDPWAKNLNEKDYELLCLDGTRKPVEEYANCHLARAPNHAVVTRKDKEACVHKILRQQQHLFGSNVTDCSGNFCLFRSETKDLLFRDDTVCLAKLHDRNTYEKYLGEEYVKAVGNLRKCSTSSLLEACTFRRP

CNCCC(Oc1ccc(C(F)(F)F)cc1)c1ccccc1 (stereo not shown) [Fluoxetine]
Kd: 6.9 µM
